The source made the active and inactive calls. The calls are words filed in the database; no cut-off is given here.
Assays:
[1] = tested on: KYSE-70 cell line; assay: Antiproliferative activity against human KYSE-70 cells after 72 hrs by MTT assay; type: functional, cell-based; settings: KYSE-70, 72 h
Summary of the method: (§1)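 Cells grown as monolayers at 37 °C, 5% CO2, mycoplasma-checked, in exponential phase. Cells seeded in 96-well plates, 24 h attachment, then compound added for 72 h. MTT 0.3 mg/mL for 3 h at 37 °C, DMSO solubilization, absorbance at 570 nm. Inhibition = (1 − A/C) × 100%. IC50 from log(concentration) vs % inhibition plot; triplicate wells, SD from ≥3 independent experiments.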

[2] = tested on: KYSE-410; assay: Antiproliferative activity against human KYSE410 cells after 72 hrs by MTT assay; type: functional, cell-based; settings: KYSE-410, 72 h; summary of the method: as §1
[3] = tested on: KYSE-410; assay: Cell cycle arrest in human KYSE410 cells assessed as accumulation at G2 phase at 1 uM after 24 to 48 hrs by propidium iodide staining based flow cytometry (reference value: 12.2%); type: functional
[4] = tested on: KYSE-410; assay: Cell cycle arrest in human KYSE410 cells assessed as accumulation at G1 phase at 5 uM after 24 to 48 hrs by propidium iodide staining based flow cytometry (reference value: 65.4%); type: functional
[5] = tested on: MIA PaCa-2; assay: Antiproliferative activity against human MIAPaCa2 cells after 72 hrs by MTT assay; type: functional, cell-based; settings: MIA PaCa-2, 72 h; summary of the method: as §1
[6] = tested on: KYSE-410; assay: Cell cycle arrest in human KYSE410 cells assessed as accumulation at S phase at 1 uM after 24 to 48 hrs by propidium iodide staining based flow cytometry (reference value: 22.3%); type: functional
[7] = tested on: OVCAR-8; assay: Antiproliferative activity against human OVCAR8 cells after 72 hrs by MTT assay; type: functional, cell-based; settings: OVCAR-8, 72 h; summary of the method: as §1
[8] = tested on: KYSE-410; assay: Inhibition of autophagy in human KYSE410 cells assessed as decrease in bafilomycin-induced LC3B level at 1 to 10 uM after 24 hrs by Western blot analysis; type: functional, cell-based
Summary of the method: (§2)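 Cells treated 24 h at indicated concentrations, with bafilomycin for induced-LC3B readouts. Lysis in RIPA with protease inhibitors, BCA protein assay, samples heated 5 min at 100 °C. Equal protein run on 15% SDS-PAGE, transferred to PVDF. Anti-LC3B primary overnight at 4 °C, GAPDH as loading control, anti-rabbit secondary, TBST washes.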

[9] = tested on: MIA PaCa-2; assay: Inhibition of autophagy in human MIAPaCa2 cells assessed as decrease in bafilomycin-induced LC3B level at 1 to 10 uM after 24 hrs by Western blot analysis; type: functional, cell-based; summary of the method: as §2
[10] = tested on: KYSE-410; assay: Cell cycle arrest in human KYSE410 cells assessed as accumulation at G1 phase at 1 uM after 24 to 48 hrs by propidium iodide staining based flow cytometry (reference value: 65.4%); type: functional
[11] = tested on: KYSE-410; assay: Cell cycle arrest in human KYSE410 cells assessed as accumulation at S phase at 5 uM after 24 to 48 hrs by propidium iodide staining based flow cytometry (reference value: 22.3%); type: functional
[12] = tested on: SK-OV-3; assay: Antiproliferative activity against human SKOV3 cells after 72 hrs by MTT assay; type: functional, cell-based; settings: SK-OV-3, 72 h; summary of the method: as §1
[13] = tested on: KYSE-410; assay: Cell cycle arrest in human KYSE410 cells assessed as accumulation at G2 phase at 5 uM after 24 to 48 hrs by propidium iodide staining based flow cytometry (reference value: 12.2%); type: functional
[14] = tested on: KYSE-410; assay: Inhibition of colony formation in human KYSE410 cells at 0.4 to 30 uM after 7 days by crystal violet staining based assay; type: functional, cell-based
Summary of the method: (§3)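 Seeding at 250 cells/well in 96-well plates, attached 24 h, then serial compound dilutions added at 37 °C. Culture continued 7 days until colonies formed. Colonies washed, stained with 2% crystal violet for 1 h, then rinsed thoroughly with water.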

[15] = tested on: KYSE-70 cell line; assay: Inhibition of colony formation in human KYSE-70 cells at 0.4 to 30 uM after 7 days by crystal violet staining based assay; type: functional, cell-based; summary of the method: as §3

SMILES	IC50 [1] [µM]	IC50 [2] [µM]	also measured
COc1ccc(-c2ccc3c(C(=O)Nc4cccc(F)c4)cc(=O)[nH]c3c2)cc1	> 20	18	
CC(=O)c1ccc(-c2ccc3c(C(=O)Nc4cccc(F)c4)cc(=O)[nH]c3c2)cc1	> 20	> 20	
Nc1ccc(-c2ccc3c(C(=O)Nc4cccc(F)c4)cc(=O)[nH]c3c2)cc1	> 20	> 20	
COc1ccccc1NC(=O)c1ccnc2cc(Br)ccc12	> 20	> 20	
O=C(Nc1cc(F)cc(F)c1)c1cc(=O)[nH]c2c(O)cccc12	> 20	> 20	
O=C(Nc1cc(F)cc(F)c1)c1cc(=O)[nH]c2cc(C(F)(F)F)ccc12	14.2	17.9	
COc1ccccc1NC(=O)c1cc(=O)[nH]c2cc(Br)ccc12	> 20	> 20	
O=C(Nc1cccc(F)c1)c1cc(=O)[nH]c2cc(-c3ccc(F)c(CO)c3)ccc12	> 20	> 20	
O=C(Nc1cccc(F)c1)c1cc(=O)n(Cc2ccccc2)c2cc(Br)ccc12	> 20	> 20	
COc1ccc(NC(=O)c2cc(=O)[nH]c3cc(Br)ccc23)cc1	> 20	> 20	
O=C(Nc1cccc(F)c1)c1cc(=O)[nH]c2cc(Br)ccc12	8.9	7.3	Activity [3]: 13%; Activity [4]: 53.6%; IC50 [5]: 7.5 µM; Activity [6]: 25.1%; IC50 [7]: 5.8 µM; inhibition [8]: Active; inhibition [9]: Active; Activity [10]: 61.9%; Activity [11]: 24%; IC50 [12]: 10.6 µM; Activity [13]: 22.4%
O=C(c1cc(=O)[nH]c2cc(Br)ccc12)N1CCCCC1	> 20	> 20	
O=C(Nc1cccc(F)c1)c1cc(=O)[nH]c2cc(C3CC3)ccc12	> 20	> 20	
O=C(Nc1cc(F)ccc1F)c1cc(=O)[nH]c2cc(Br)ccc12	> 20	> 20	
O=C(Nc1ccc(OC(F)(F)F)cc1)c1cc(=O)[nH]c2cc(Br)ccc12	> 20	> 20	
O=C(Nc1ccc(Cl)cc1)c1cc(=O)[nH]c2cc(Br)ccc12	> 20	> 20	
O=C(Nc1ccc(F)cc1)c1ccnc2cc(Br)ccc12	> 20	> 20	
O=C(Nc1cccc(F)c1)c1cc(=O)[nH]c2cc(F)ccc12	> 20	> 20	
O=C(Nc1cc(F)cc(F)c1)c1cc(=O)[nH]c2cc(F)ccc12	> 20	> 20	
COc1cccc(NC(=O)c2cc(=O)[nH]c3cc(Br)ccc23)c1	> 20	> 20	
Cc1cc(-c2ccc3c(C(=O)Nc4cccc(F)c4)cc(=O)[nH]c3c2)c(C)cc1F	> 20	> 20	
COc1ccc(OC)c(NC(=O)c2cc(=O)[nH]c3cc(Br)ccc23)c1	> 20	> 20	
COc1cccc2c(C(=O)Nc3cc(F)cc(F)c3)cc(=O)[nH]c12	> 20	> 20	
O=C(Nc1cccc(F)c1)c1cc(=O)[nH]c2cc(-c3ccccc3)ccc12	> 20	> 20	
O=C(Nc1cccc(F)c1)c1cc(=O)[nH]c2cc(-c3ccc(F)cc3)ccc12	3.3	10.3	IC50 [5]: 19.3 µM; IC50 [7]: 22.3 µM; IC50 [12]: 16.6 µM
O=C(Nc1cccc(F)c1)c1cc(=O)[nH]c2cc(-c3ccsc3)ccc12	5.1	4.3	Activity [3]: 14.7%; Activity [4]: 22.6%; IC50 [5]: 4.5 µM; Activity [6]: 21.7%; IC50 [7]: 13.4 µM; Activity [10]: 63.6%; Activity [11]: 22.4%; IC50 [12]: 6.7 µM; Activity [13]: 54.9%
O=C(Nc1cc(F)c(F)c(F)c1)c1cc(=O)[nH]c2cc(Br)ccc12	> 20	> 20	
CC(C)(C)c1ccc(NC(=O)c2cc(=O)[nH]c3cc(Br)ccc23)cc1	> 20	> 20	inhibition [14]: inactive; inhibition [15]: inactive

— ChEMBL document CHEMBL4152308, “Synthesis and biological evaluation of novel 2-oxo-1,2-dihydroquinoline-4-carboxamide derivatives for the treatment of esophageal squamous cell carcinoma” (Eur J Med Chem, 2018)
